Data: ChEMBL document CHEMBL1255567, “Design, synthesis, and structure-activity relationships of novel bicyclic azole-amines as negative allosteric modulators of metabotropic glutamate receptor 5” (J Med Chem, 2010)
The source made the active and inactive calls. The calls are words filed in the database; no cut-off is given here.

Key:
[1] = molecular target: T1, Metabotropic glutamate receptor 5 (Homo sapiens, UniProt P41594); test: Modulation of human recombinant mGluR5 expressed in CHO cells assessed as inhibition of glutamate-induced response; format: cell-based
Outline: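 Aequorin cell line with doxycycline-inducible human mGluR5, induced 18 h (600 ng/mL). Cells loaded with coelenterazine-h ≥4 h at room temperature, preincubated with compound ≥3 min, then challenged with glutamate at EC80. Luminescence read on FDSS 6000, normalized to digitonin or 20 μM ATP wells. IC50 from sigmoidal fit; mean of two determinations.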
Target sequence in this assay (P41594 whole entry): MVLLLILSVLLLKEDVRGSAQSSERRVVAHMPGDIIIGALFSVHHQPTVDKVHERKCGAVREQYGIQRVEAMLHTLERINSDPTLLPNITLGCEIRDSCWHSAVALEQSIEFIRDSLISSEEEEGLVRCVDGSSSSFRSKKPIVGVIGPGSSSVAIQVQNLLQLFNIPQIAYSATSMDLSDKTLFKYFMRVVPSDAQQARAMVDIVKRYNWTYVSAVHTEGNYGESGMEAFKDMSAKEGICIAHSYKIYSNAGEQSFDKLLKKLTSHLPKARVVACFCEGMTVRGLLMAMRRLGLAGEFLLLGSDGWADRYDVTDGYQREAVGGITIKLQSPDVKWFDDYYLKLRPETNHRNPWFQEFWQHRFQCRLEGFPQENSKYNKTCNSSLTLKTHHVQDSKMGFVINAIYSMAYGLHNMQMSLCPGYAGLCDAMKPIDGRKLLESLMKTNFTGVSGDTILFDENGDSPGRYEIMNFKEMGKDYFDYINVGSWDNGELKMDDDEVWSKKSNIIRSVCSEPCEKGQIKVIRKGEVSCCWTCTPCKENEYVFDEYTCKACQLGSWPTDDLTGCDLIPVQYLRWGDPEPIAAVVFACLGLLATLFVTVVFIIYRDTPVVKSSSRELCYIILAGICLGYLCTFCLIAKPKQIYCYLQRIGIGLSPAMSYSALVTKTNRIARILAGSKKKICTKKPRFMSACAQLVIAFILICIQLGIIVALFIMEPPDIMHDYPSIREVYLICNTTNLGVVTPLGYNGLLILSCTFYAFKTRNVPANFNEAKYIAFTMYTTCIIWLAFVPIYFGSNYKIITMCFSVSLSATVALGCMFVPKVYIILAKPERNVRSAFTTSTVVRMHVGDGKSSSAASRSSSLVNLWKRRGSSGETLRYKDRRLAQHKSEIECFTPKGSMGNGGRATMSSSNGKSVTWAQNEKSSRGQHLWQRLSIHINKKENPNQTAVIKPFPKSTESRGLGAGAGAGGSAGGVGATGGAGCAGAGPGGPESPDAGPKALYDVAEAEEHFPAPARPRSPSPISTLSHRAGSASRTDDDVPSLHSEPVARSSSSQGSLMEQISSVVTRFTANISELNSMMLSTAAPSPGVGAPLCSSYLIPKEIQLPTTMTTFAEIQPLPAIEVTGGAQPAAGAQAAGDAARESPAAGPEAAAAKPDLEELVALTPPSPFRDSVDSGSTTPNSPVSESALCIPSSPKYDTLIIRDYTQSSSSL

[2] = molecular target: T1, Metabotropic glutamate receptor 5; test: Modulation of human recombinant mGluR5 expressed in CHO cells assessed as inhibition of glutamate-induced response at 10 uM; format: cell-based
Target sequence in this assay (P41594 21-1212 limits assumed): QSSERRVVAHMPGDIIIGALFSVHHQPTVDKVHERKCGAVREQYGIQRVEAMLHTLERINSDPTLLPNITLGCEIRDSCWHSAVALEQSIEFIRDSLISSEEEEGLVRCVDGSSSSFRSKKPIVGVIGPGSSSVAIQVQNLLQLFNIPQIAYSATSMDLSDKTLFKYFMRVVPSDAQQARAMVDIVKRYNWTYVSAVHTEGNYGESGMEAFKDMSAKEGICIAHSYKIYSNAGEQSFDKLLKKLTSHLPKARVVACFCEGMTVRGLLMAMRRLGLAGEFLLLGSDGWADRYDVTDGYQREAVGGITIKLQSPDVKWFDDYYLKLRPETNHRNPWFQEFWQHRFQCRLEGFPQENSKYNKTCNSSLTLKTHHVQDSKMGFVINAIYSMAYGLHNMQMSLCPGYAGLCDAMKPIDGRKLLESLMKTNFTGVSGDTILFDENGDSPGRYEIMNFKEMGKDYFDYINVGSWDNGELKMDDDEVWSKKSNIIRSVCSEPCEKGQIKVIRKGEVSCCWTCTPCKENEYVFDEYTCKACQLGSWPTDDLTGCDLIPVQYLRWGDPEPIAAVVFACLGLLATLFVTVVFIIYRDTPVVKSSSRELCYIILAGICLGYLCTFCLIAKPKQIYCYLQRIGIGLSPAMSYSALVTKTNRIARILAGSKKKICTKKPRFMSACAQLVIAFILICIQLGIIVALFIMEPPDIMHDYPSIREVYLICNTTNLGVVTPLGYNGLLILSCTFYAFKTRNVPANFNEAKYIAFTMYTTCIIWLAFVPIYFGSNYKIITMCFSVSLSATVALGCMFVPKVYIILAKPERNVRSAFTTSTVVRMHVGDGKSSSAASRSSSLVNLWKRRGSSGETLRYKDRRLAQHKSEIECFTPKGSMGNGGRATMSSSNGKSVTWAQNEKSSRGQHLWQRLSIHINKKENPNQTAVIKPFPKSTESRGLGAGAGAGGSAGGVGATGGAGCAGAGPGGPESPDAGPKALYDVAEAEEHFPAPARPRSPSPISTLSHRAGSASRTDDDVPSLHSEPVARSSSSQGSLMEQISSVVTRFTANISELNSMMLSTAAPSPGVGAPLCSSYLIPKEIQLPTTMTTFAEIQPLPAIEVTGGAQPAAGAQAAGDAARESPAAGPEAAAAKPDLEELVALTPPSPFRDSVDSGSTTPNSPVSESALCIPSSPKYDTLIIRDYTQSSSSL

[3] = AUC (0 to t) in Sprague-Dawley rat at 2 mg/kg, po; format: ADME, organism-based; design: dose 2 mg/kg, route oral; details: plasma
Outline: (§1)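 Male Sprague-Dawley rats, 3 per cohort; 2 mg/kg iv or 2 and 10 mg/kg oral gavage. Vehicle 40% hydroxypropyl-βCD:50 mM potassium phosphate pH 6.0 (50:50), 0.5 mg/mL nominal, filtered. Jugular-cannula blood predose and 5 min to 24 h. K2-EDTA plasma, methanol precipitation with internal standard, LC/MS/MS (LLOQ 2.5 ng/mL). Noncompartmental analysis.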

[4] = Clearance in Sprague-Dawley rat at 2 mg/kg, iv; format: ADME, organism-based; design: dose 2 mg/kg, route intravenous; details: in vivo; outline: as §1
[5] = AUC (0 to t) in Sprague-Dawley rat at 2 mg/kg, iv; format: ADME, organism-based; design: dose 2 mg/kg, route intravenous; details: plasma; outline: as §1
Rattus norvegicus [6] = test: Ex vivo receptor occupancy of mGluR5 receptor in Sprague-Dawley rat brain at 3 mg/kg, ip after 30 mins; format: functional; details: route intraperitoneal
Outline: (§2)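 Male Sprague-Dawley rats (n = 4) dosed 3 mg/kg ip in 45% HPβCD. At set times postdose, iv tail-vein 3H-mPEPy tracer; decapitated 2 min later. Striatum and cerebellum sections imaged 12 h on β-imager. %RO derived from striatum:cerebellum signal ratio relative to vehicle animals; mean ± SEM.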

[7] = Cmax in rhesus monkey at 1 mg/kg, po; format: ADME, organism-based, Macaca mulatta; design: dose 1 mg/kg, route oral; details: in vivo
Outline: (§3)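 Male Rhesus monkeys, 3 per cohort; 1 mg/kg iv or oral gavage. Vehicle 40% hydroxypropyl-βCD:50 mM potassium phosphate pH 6.0 (50:50), 0.5 mg/mL nominal, filtered. Femoral vein blood predose and 5 min to 24 h. K3EDTA plasma, protein precipitation with internal standard, LC/MS/MS (LLOQ 2.5 ng/mL). Noncompartmental PK parameters.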

Rattus norvegicus [8] = test: Ex vivo receptor occupancy of mGluR5 receptor in Sprague-Dawley rat brain at 3 mg/kg, ip after 2 hrs; format: functional; details: route intraperitoneal; outline: as §2
Rattus norvegicus [9] = test: Ex vivo receptor occupancy of mGluR5 receptor in ip dosed Sprague-Dawley rat brain after 60 mins; format: functional; details: 1 h
Outline: (§4)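 Male Sprague-Dawley rats (200-250 g, n = 4) dosed ip or po at 0.3, 1, 3, 10, 30 mg/kg in 45% HPβCD. After 60 min, iv 3H-mPEPy tracer; killed 2 min later. Striatal versus cerebellar radioactivity on β-imager gives %RO against vehicle. Dose-occupancy curves fitted.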

[10] = Oral bioavailability in Sprague-Dawley rat at 2 mg/kg; format: ADME, organism-based; details: in vivo; outline: as §1
[11] = Volume of distribution in Sprague-Dawley rat at 2 mg/kg, iv; format: ADME, organism-based; design: dose 2 mg/kg, route intravenous; details: in vivo; outline: as §1
Rattus norvegicus [12] = test: (§5) Half life in Sprague-Dawley rat at 2 mg/kg, iv; format: ADME, organism-based; design: dose 2 mg/kg, route intravenous; details: in vivo; outline: as §1
[13] = as §5; format: ADME, organism-based; design: dose 2 mg/kg, route intravenous; details: Sprague-Dawley, in vivo; outline: as §1
[14] = Clearance in rhesus monkey at 1 mg/kg, iv; format: ADME, organism-based, Macaca mulatta; design: dose 1 mg/kg, route intravenous; details: in vivo; outline: as §3
Rhesus monkey = test: Cmax in rhesus monkey at 1 mg/kg, iv; format: ADME, organism-based, Macaca mulatta; design: dose 1 mg/kg, route intravenous; details: in vivo; outline: as §3
[15] = Cmax in Sprague-Dawley rat at 2 mg/kg, po; format: ADME, organism-based; design: dose 2 mg/kg, route oral; details: in vivo; outline: as §1
[16] = Half life in rhesus monkey at 1 mg/kg, iv; format: ADME, organism-based, Macaca mulatta; design: dose 1 mg/kg, route intravenous; details: in vivo; outline: as §3
[17] = Oral bioavailability in rhesus monkey at 1 mg/kg; format: ADME, organism-based, Macaca mulatta; details: in vivo; outline: as §3
[18] = Cmax in Sprague-Dawley rat at 2 mg/kg, iv; format: ADME, organism-based; design: dose 2 mg/kg, route intravenous; details: in vivo; outline: as §1
[19] = molecular target: Kappa-type opioid receptor (Homo sapiens) (UniProt P41145); test: Inhibition of kappa opioid receptor at 10 uM
Sequence of Kappa-type opioid receptor (Homo sapiens) (P41145 whole entry): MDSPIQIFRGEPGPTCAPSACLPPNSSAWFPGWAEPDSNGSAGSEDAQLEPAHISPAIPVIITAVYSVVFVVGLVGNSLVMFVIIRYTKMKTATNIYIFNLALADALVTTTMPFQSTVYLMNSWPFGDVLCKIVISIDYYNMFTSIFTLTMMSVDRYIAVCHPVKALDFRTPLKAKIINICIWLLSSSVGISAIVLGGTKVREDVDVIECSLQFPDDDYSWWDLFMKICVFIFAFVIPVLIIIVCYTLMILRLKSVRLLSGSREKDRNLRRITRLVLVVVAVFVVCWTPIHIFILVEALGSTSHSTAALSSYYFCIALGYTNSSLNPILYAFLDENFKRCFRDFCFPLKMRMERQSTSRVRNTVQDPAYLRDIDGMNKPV

[20] = Cmax in Sprague-Dawley rat at 10 mg/kg, po; format: ADME, organism-based; design: dose 10 mg/kg, route oral; details: in vivo; outline: as §1
[21] = Half life in Sprague-Dawley rat at 2 mg/kg, po; format: ADME, organism-based; design: dose 2 mg/kg, route oral; details: in vivo; outline: as §1
[22] = Half life in Sprague-Dawley rat at 10 mg/kg, po; format: ADME, organism-based; design: dose 10 mg/kg, route oral; details: in vivo; outline: as §1
[23] = Volume of distribution in rhesus monkey at 1 mg/kg, iv; format: ADME, organism-based, Macaca mulatta; design: dose 1 mg/kg, route intravenous; details: in vivo; outline: as §3
Rattus norvegicus [24] = test: Ex vivo receptor occupancy of mGluR5 receptor in Sprague-Dawley rat brain at 3 mg/kg, ip after 24 hrs; format: functional, organism-based; design: dose 3 mg/kg; outline: as §2
[25] = AUC (0 to t) in rhesus monkey at 1 mg/kg, iv; format: ADME, organism-based, Macaca mulatta; design: dose 1 mg/kg, route intravenous; details: plasma; outline: as §3
[26] = Oral bioavailability in Sprague-Dawley rat at 10 mg/kg; format: ADME, organism-based; details: in vivo; outline: as §1
[27] = molecular target: Metabotropic glutamate receptor 5 (Rattus norvegicus, UniProt P31424); test: Displacement of [3H]-MPEP from mGluR5 in rat cortical membranes; format: cell membranes, Membrane
Sequence of Metabotropic glutamate receptor 5 (Rattus norvegicus, UniProt P31424) (P31424 whole entry): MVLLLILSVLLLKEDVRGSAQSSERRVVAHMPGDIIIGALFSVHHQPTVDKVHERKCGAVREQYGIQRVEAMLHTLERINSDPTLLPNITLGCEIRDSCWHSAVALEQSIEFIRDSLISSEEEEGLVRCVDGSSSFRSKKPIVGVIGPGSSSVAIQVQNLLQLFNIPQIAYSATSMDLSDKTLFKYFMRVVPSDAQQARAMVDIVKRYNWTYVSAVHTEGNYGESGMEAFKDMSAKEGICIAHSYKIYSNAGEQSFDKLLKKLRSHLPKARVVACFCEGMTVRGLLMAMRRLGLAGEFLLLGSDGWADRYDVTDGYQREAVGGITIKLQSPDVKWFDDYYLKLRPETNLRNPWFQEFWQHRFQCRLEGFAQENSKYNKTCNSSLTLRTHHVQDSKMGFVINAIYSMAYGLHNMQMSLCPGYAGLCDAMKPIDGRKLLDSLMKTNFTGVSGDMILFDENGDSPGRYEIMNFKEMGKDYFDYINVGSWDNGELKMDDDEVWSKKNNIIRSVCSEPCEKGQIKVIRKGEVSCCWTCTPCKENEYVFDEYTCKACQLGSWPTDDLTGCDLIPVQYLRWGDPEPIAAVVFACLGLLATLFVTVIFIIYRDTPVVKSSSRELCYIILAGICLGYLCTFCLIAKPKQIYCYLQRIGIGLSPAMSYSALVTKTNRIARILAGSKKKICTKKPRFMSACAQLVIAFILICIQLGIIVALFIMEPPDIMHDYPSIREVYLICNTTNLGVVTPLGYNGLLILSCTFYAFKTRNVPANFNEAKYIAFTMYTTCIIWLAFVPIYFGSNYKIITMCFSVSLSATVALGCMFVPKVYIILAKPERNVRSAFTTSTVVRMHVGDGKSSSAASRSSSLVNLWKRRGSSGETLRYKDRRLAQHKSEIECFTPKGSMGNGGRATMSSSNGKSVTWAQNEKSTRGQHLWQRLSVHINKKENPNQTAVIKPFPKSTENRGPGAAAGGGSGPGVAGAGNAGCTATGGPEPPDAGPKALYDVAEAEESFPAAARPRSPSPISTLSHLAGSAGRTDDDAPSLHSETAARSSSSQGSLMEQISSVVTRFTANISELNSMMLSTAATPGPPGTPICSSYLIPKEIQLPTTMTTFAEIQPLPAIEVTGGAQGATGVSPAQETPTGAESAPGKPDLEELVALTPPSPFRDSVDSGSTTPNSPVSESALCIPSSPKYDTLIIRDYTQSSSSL
Outline: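 Competition binding against [3H]-MPEP on rat cortical membranes, run in duplicate. Nonspecific binding defined with a 200-fold excess of reference modulator. Incubated 120 min at 4 °C in 0.1 mL, filtered on PEI-presoaked GF-C filters, washed with cold 50 mM Tris-HCl pH 7.4, scintillation counted. Ki reported as mean of two determinations; MPEP used as control.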

[28] = AUC (0 to t) in rhesus monkey at 1 mg/kg, po; format: ADME, organism-based, Macaca mulatta; design: dose 1 mg/kg, route oral; details: plasma; outline: as §3
Rattus norvegicus [29] = test: Ex vivo receptor occupancy of mGluR5 receptor in Sprague-Dawley rat brain at 3 mg/kg, ip after 60 mins; format: functional; details: route intraperitoneal; outline: as §2
[30] = Half life in rhesus monkey at 1 mg/kg, po; format: ADME, organism-based, Macaca mulatta; design: dose 1 mg/kg, route oral; details: in vivo; outline: as §3
[31] = AUC (0 to t) in Sprague-Dawley rat at 10 mg/kg, po; format: ADME, organism-based; design: dose 10 mg/kg, route oral; details: plasma; outline: as §1
Plasma = test: Drug level in Sprague-Dawley rat plasma at 3 mg/kg, ip; format: ADME, organism-based; design: dose 3 mg/kg, route intraperitoneal; details: in vivo
Outline: (§6)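 Male Sprague-Dawley rats (200-250 g, n = 4) given 3 mg/kg ip in 45% HPβCD. Trunk blood and brain taken at sacrifice. Brain homogenized at 40 mg/mL in 95:5 water:acetonitrile with 0.1% formic acid. Plasma or homogenate precipitated with acetonitrile, dried, reconstituted and measured by LC/MS/MS.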

Rattus norvegicus [32] = test: Ex vivo receptor occupancy of mGluR5 receptor in po dosed Sprague-Dawley rat brain after 60 mins; format: functional; details: 1 h; outline: as §4
Brain = test: Drug level in Sprague-Dawley rat brain at 3 mg/kg, ip; format: ADME, organism-based; design: dose 3 mg/kg, route intraperitoneal; details: in vivo, read-out: Drug uptake; outline: as §6

N#Cc1cccc(N2CC3N=C(c4ccccn4)OC3C2)c1 (stereo not drawn)
IC50 [1]: 219 nM

N#Cc1cccc(N2CCc3nc(C4CCCCC4)oc3C2)c1
inhibition [2]: 79%

CC(C)N1CCc2oc(-c3ccccn3)nc2C1
inhibition [2]: 0%

N#Cc1cccc(CN2CCc3nc(-c4ccccn4)oc3C2)c1
inhibition [2]: 55%

N#Cc1cc(F)cc(N2CCCc3oc(-c4ccccn4)nc3C2)c1
IC50 [1]: 16 nM
AUC(0-t) [3]: 0.7 µM·h
clearance [4]: 46.5 mL/min/kg
AUC(0-t) [5]: 2.26 µM·h
Activity (Rattus norvegicus [6]): 85%
Cmax [7]: 210 nM
Activity (Rattus norvegicus [8]): 55%
ED50 (Rattus norvegicus [9]): 0.9 mg/kg
bioavailability [10]: 31%
Vd [11]: 2.38 L/kg
Drug uptake (Rattus norvegicus [12]): 1096 nM
half-life [13]: 37.2 min
clearance [14]: 16.3 mL/min/kg
Cmax (Rhesus monkey): 5080 nM
Cmax [15]: 620 nM
half-life [16]: 40.2 min
bioavailability [17]: 10%
Cmax [18]: 5250 nM
inhibition [19]: 77%
Cmax [20]: 2730 nM
half-life [21]: 46.2 min
half-life [22]: 54.6 min
Vd [23]: 0.95 L/kg
Activity (Rattus norvegicus [24]): inactive
AUC(0-t) [25]: 3.06 µM·h
bioavailability [26]: 30%
Ki [27]: 17 nM
AUC(0-t) [28]: 0.28 µM·h
Activity (Rattus norvegicus [29]): 82%
half-life [30]: 37.8 min
AUC(0-t) [31]: 3.36 µM·h
concentration (Plasma): 1430 nM

N#Cc1cc(F)cc(N2CCc3nc(-c4ccccn4)[nH]c3C2)c1
inhibition [2]: 34%

N#Cc1cc(F)cc(N2CCn3cc(-c4ccccn4)nc3C2)c1
IC50 [1]: 153 nM

Cc1nc2c(o1)CCN(c1ncccc1C#N)C2
inhibition [2]: 7%

N#Cc1cccnc1N1CCc2nc(-c3ccccc3)oc2C1
inhibition [2]: 79%

N#Cc1cccc(C(=O)N2CCc3nc(-c4ccccn4)oc3C2)c1
IC50 [1]: 2600 nM

N#Cc1cc(F)cc(N2CCc3nc(-c4ccccn4)sc3C2)c1
inhibition [2]: 52%

N#Cc1cc(F)cc(N2CCc3nc(-c4ccccn4)oc3C2)c1
IC50 [1]: 54 nM

N#Cc1cccc(N2CCc3nc(-c4ccccn4)oc3C2)c1
IC50 [1]: 290 nM

N#Cc1cccnc1N1CCc2oc(-c3ccccc3)nc2C1
IC50 [1]: 1200 nM

N#Cc1cc(F)cc(N2CCn3nc(-c4ccccn4)nc3C2)c1
IC50 [1]: 346 nM

N#Cc1cccc(N2CCc3nc(-c4cccnc4)oc3C2)c1
inhibition [2]: 14%

c1ccc(-c2nc3c(o2)CCN(C2CCCCC2)C3)nc1
inhibition [2]: 0%

N#Cc1cc(F)cc(N2CCc3oc(-c4ccccn4)nc3C2)c1
IC50 [1]: 28 nM
Ki [27]: 17 nM
ED50 (Rattus norvegicus [32]): > 30 mg/kg
Activity (Rattus norvegicus [29]): 45%
concentration (Brain): 1290 nM

COC(=O)N1CCc2oc(-c3ccccn3)nc2C1
inhibition [2]: 11%

N#Cc1cccc(N2CCc3oc(-c4ccccn4)nc3C2)c1
IC50 [1]: 60 nM

c1ccc(-c2nc3c(o2)CCN(C2CCNCC2)C3)nc1
inhibition [2]: 0%

N#Cc1cccc(N2CCc3oc(-c4ccncc4)nc3C2)c1
inhibition [2]: 30%

CC(C)c1nc2c(o1)CN(c1cccc(C#N)c1)CC2
inhibition [2]: 6%

N#Cc1cccc(N2CCc3nc(C4CCCCN4)oc3C2)c1 (racemic)
inhibition [2]: 79%

N#Cc1cccc(S(=O)(=O)N2CCc3nc(-c4ccccn4)oc3C2)c1
inhibition [2]: 14%

N#Cc1cccnc1N1CCc2nc(-c3ccccn3)oc2C1
IC50 [1]: 640 nM

c1ccc(N2CCc3oc(-c4ccccn4)nc3C2)cc1
IC50 [1]: 330 nM

N#Cc1cccnc1N1CCc2oc(-c3ccccn3)nc2C1
IC50 [1]: 110 nM
